The nature of assay [1]: hit retest on RPL19A-GFP reporter strain – cell-based, S. cerevisiae, flow cytometry, cherry picks, mother/daughter gates, confirmation (AID 2270;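 active = GFP response below 50% of the DMSO control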). The note with it: 3 h, at 10 µM, stronger effect = lower value, 100 = same GFP as DMSO wells. A general note: A flow cytometer gives signals particle by particle.
The nature of assay [2]: yeast TOR pathway reporter LAP4-GFP change – cell-based, cherry picks, flow cytometry, mother/daughter gates, confirmation (AID 2271;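 active = GFP response above 150% of the DMSO control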;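 note: ratio of sample to DMSO plate mean so 100% equals DMSO level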). The note with it: S. cerevisiae LAP4-GFP strain, 3 h, at 10 µM, stronger effect = higher value, 100 means same as DMSO control. An outline of the steps: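 Measured by: GFP by flow cytometry. Test system: GFP-fusion yeast strain. Input: yeast cells seeded at OD600 of 0.2. Timing: 30 °C, 3 h compound incubation, rotating. Buffer or medium: synthetic complete medium for yeast. Benchmarks: DMSO-only negative wells, rapamycin 400 ng/mL positive wells. Compound: 10 µM single dose.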

Assay [3] is described as follows: TOR pathway reporter MEP2-GFP, retest of hits – S. cerevisiae, flow cytometry GFP, cherry picks, confirmation (AID 2272;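 active = GFP response above 150% of the DMSO control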;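 note: ratio of well signal to plate DMSO mean so 100% equals DMSO level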). The settings on record: S. cerevisiae MEP2-GFP strain, 3 h, at 10 µM, stronger effect = higher value.
A short description of assay [4]: yeast AGP1-GFP fluorescence change, single-dose – cell-based, flow cytometry, S. cerevisiae, cherry picks, confirmation (AID 2273).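 Note: median GFP channel fluorescence over the whole cell population gate.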 The settings on record: S. cerevisiae AGP1-GFP strain, 3 h, at 10 µM.
The nature of assay [5]: TOR pathway CIT2 reporter hit retest – S. cerevisiae, GFP fusion, cherry picks, mother/daughter gates, confirmation (AID 2274). The note with it: S. cerevisiae CIT2-GFP strain, flow cytometry, 3 h, at 10 µM, stronger effect = higher value.
The mark [6] stands for this setting: measured here: daughter cell gate.
Setting [7] is: measured here: mother cell gate.
Where [8] appears, read: measured here: daughter cell gate response.
The mark [9] stands for this setting: measured here: mother cell gate response.

SMILES strings stand for the structures. Active and inactive are the calls of the source.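 Rule for the calls, unless noted: active = GFP response above 150% of the DMSO level; inconclusive = fewer than 70 events counted for a yeast strain; inactive = the rest.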

The record followed here is PubChem BioAssay.

As for `Cc1cccc(NC(=O)/C(C#N)=C/c2ccccc2Cl)n1`, the GFP response vs DMSO was 91.2% (inactive) in assay [1], 91% in assay [1] (setting [6]), 86.6% in assay [1] (setting [7]) and 153% (inactive) in assay [3]. In addition, the GFP response relative to DMSO in assay [2] was 147% (inactive); in assay [2] (setting [8]), 133%; in assay [2] (setting [9]), 145%. Also, the GFP response, % of DMSO in assay [4] is 109% (inactive); in assay [5] it was 112% (inactive); in assay [5] (setting [6]), 117%; in assay [5] (setting [7]) it was 103%.

For the molecule `Cc1cccc(OCCCSc2nc3ccc(C)cc3[nH]2)c1`, the GFP response vs DMSO is 92% (inactive) in assay [1], 89.2% in assay [1] (setting [6]), 92.2% in assay [1] (setting [7]) and 94.7% (inactive) in assay [3]. Besides, the GFP response relative to DMSO in assay [2] was 124% (inactive); in assay [2] (setting [8]) it was 115%; in assay [2] (setting [9]) it was 127%. Also, the GFP response, % of DMSO is 91.6% (inactive) in assay [4], 79.9% (inactive) in assay [5], 77.5% in assay [5] (setting [6]) and 82.1% in assay [5] (setting [7]).

In the case of `O=S(=O)(c1ccc(Oc2ccc(Br)cc2)cc1)N1CCOCC1`, the GFP response vs DMSO in assay [1] was 103% (inactive); in assay [1] (setting [6]), 102%; in assay [1] (setting [7]) it was 103%; in assay [3], 97.5% (inactive). Further, the GFP response relative to DMSO was 86% (inactive) in assay [2], 86.4% in assay [2] (setting [8]) and 83.7% in assay [2] (setting [9]). Also, the GFP response, % of DMSO in assay [4] was 90.1% (inactive); in assay [5], 95% (inactive); in assay [5] (setting [6]) it was 96.4%; in assay [5] (setting [7]), 93.3%.

`CCOc1ccc(C(=O)/C=C/c2ccccc2C(F)(F)F)cc1`: the GFP response vs DMSO in assay [1] was 98.2% (inactive); in assay [1] (setting [6]), 96.9%; in assay [1] (setting [7]) it was 99%; in assay [3] it was 100% (inactive). Besides, the GFP response relative to DMSO in assay [2] was 97.9% (inactive); in assay [2] (setting [8]), 99.2%; in assay [2] (setting [9]), 96.1%. Further, the GFP response, % of DMSO is 99.1% (inactive) in assay [4], 104% (inactive) in assay [5], 105% in assay [5] (setting [6]) and 103% in assay [5] (setting [7]).

As to `COc1cccc2c1Oc1ncccc1N(C(=O)CCC(=O)NCc1ccc(C)cc1)C2`, the GFP response vs DMSO was 101% (inactive) in assay [1], 100% in assay [1] (setting [6]), 103% in assay [1] (setting [7]) and 99% (inactive) in assay [3]. Moreover, the GFP response relative to DMSO was 95.7% (inactive) in assay [2], 94.2% in assay [2] (setting [8]) and 96.2% in assay [2] (setting [9]). The GFP response, % of DMSO in assay [4] is 106% (inactive); in assay [5], 98.8% (inactive); in assay [5] (setting [6]), 99.2%; in assay [5] (setting [7]), 98.1%.

`O=S(=O)(c1ccccc1)N1N=C(c2cccs2)CC1c1ccc(Br)cc1` (stereo not drawn): the GFP response vs DMSO was 98% (inactive) in assay [1], 99.4% in assay [1] (setting [6]), 98.4% in assay [1] (setting [7]) and 102% (inactive) in assay [3]. Besides, the GFP response relative to DMSO is 97.9% (inactive) in assay [2], 99.2% in assay [2] (setting [8]) and 97.2% in assay [2] (setting [9]). The GFP response, % of DMSO in assay [4] was 98.3% (inactive); in assay [5], 98.3% (inactive); in assay [5] (setting [6]), 97.2%; in assay [5] (setting [7]), 97.3%.

Consider `COc1cc(-c2nc3ccccn3c2NCC2CCCO2)ccc1O` (stereo not drawn), for which the GFP response vs DMSO in assay [1] was 102% (inactive); in assay [1] (setting [6]), 106%; in assay [1] (setting [7]) it was 102%; in assay [3], 106% (inactive). The GFP response relative to DMSO in assay [2] was 93% (inactive); in assay [2] (setting [8]) it was 95%; in assay [2] (setting [9]) it was 88.7%. Besides, the GFP response, % of DMSO in assay [4] was 103% (inactive); in assay [5], 106% (inactive); in assay [5] (setting [6]), 108%; in assay [5] (setting [7]) it was 104%.

Take `Nc1ccccc1NC(=O)c1ccccc1`: the GFP response vs DMSO in assay [1] was 101% (inactive); in assay [1] (setting [6]), 103%; in assay [1] (setting [7]) it was 99.8%; in assay [3], 106% (inactive). Also, the results for the GFP response relative to DMSO in assay [2], in assay [2] (setting [8]) and in assay [2] (setting [9]) were 98.9% (inactive), 96% and 99.5%, respectively. For the same molecule, the GFP response, % of DMSO in assay [4] was 98.4% (inactive); in assay [5], 101% (inactive); in assay [5] (setting [6]), 103%; in assay [5] (setting [7]) it was 103%.

`CCOc1ccc(N/N=C(/C#N)C(N)=O)cc1`: the GFP response vs DMSO is 82.7% (inactive) in assay [1], 65.8% in assay [1] (setting [6]), 81.8% in assay [1] (setting [7]) and 176% (active) in assay [3]. Moreover, the GFP response relative to DMSO was 237% (active) in assay [2], 182% in assay [2] (setting [8]) and 250% in assay [2] (setting [9]). The GFP response, % of DMSO in assay [4] was 113% (inactive); in assay [5], 161% (active); in assay [5] (setting [6]), 128%; in assay [5] (setting [7]), 159%.

In the case of `COc1ccccc1N1C(=O)c2cccc3c(C(=O)O)ccc(c23)C1=O`, the GFP response vs DMSO was 98.8% (inactive) in assay [1], 99.1% in assay [1] (setting [6]), 98.7% in assay [1] (setting [7]) and 105% (inactive) in assay [3]. Besides, the GFP response relative to DMSO in assay [2] is 101% (inactive); in assay [2] (setting [8]) it was 101%; in assay [2] (setting [9]), 98.3%. The GFP response, % of DMSO in assay [4] is 97.4% (inactive); in assay [5], 99.7% (inactive); in assay [5] (setting [6]) it was 101%; in assay [5] (setting [7]), 98.5%.

As to `COc1cc(/C=C2\N=C(c3ccccc3)OC2=O)ccc1OCc1c(C)no[n+]1[O-]`, the GFP response vs DMSO in assay [1] is 103% (inactive); in assay [1] (setting [6]), 101%; in assay [1] (setting [7]) it was 103%; in assay [3], 104% (inactive). Further, the GFP response relative to DMSO in assay [2] is 96.5% (inactive); in assay [2] (setting [8]) it was 97.9%; in assay [2] (setting [9]) it was 96.5%. For the same molecule, the GFP response, % of DMSO in assay [4] is 97.5% (inactive); in assay [5], 99.3% (inactive); in assay [5] (setting [6]), 100%; in assay [5] (setting [7]) it was 96.8%.

Turning to `O=C(CCc1ccc(S(=O)(=O)N2CCOCC2)cc1)Oc1ccccc1`, the GFP response vs DMSO in assay [1] was 99.6% (inactive); in assay [1] (setting [6]), 101%; in assay [1] (setting [7]), 99.2%; in assay [3], 123% (inactive). Further, the GFP response relative to DMSO in assay [2] was 111% (inactive); in assay [2] (setting [8]), 112%; in assay [2] (setting [9]) it was 109%. Also, the GFP response, % of DMSO in assay [4] was 97.2% (inactive); in assay [5], 110% (inactive); in assay [5] (setting [6]), 110%; in assay [5] (setting [7]), 109%.

For `COc1ccc(NC(=O)C2C3C=CC(C3)C2C(=O)NCc2ccco2)c(OC)c1` (stereo not drawn), the GFP response vs DMSO in assay [1] was 97.6% (inactive); in assay [1] (setting [6]), 94.4%; in assay [1] (setting [7]), 93.3%; in assay [3], 101% (inactive). In addition, the GFP response relative to DMSO in assay [2] is 100% (inactive); in assay [2] (setting [8]), 96%; in assay [2] (setting [9]), 94.4%. Also, the GFP response, % of DMSO was 103% (inactive) in assay [4], 98.6% (inactive) in assay [5], 95.8% in assay [5] (setting [6]) and 96% in assay [5] (setting [7]).
